The values below come from ChEMBL document CHEMBL1156136, “Hypoxia-activated prodrugs: substituent effects on the properties of nitro seco-1,2,9,9a-tetrahydrocyclopropa[c]benz[e]indol-4-one (nitroCBI) prodrugs of DNA minor groove alkylating agents” (J Med Chem, 2009).

The test system of assay [1] is HT-29. The experiment in a line: Cytotoxicity against human HT-29 cells in oxic condition after 4 hrs by sulforhodamine B assay. The settings on record: HT-29, 4 h. The format is functional, cell-based. The essentials: (§1)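 Log-phase monolayers exposed to drug for 4 h under aerobic (20% O2) or anoxic (<20 ppm O2) conditions, then sulforhodamine B staining 5 days later. IC50 interpolated as concentration lowering cell density to 50% of same-plate controls. HCR = IC50(oxic)/IC50(hypoxic), mean of intraexperiment ratios. A549 P450R line is a stable transfectant with 9-fold higher cytochrome c reduction rate than parent.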

The test system of assay [2] is SK-OV-3. The experiment in a line: Cytotoxicity against human SKOV3 cells in oxic condition after 4 hrs by sulforhodamine B assay. The assay is classed as functional, cell-based. The settings on record: SK-OV-3, 4 h. Put shortly: as §1
For assay [3], the system named is SK-OV-3. The experiment in a line: Hypoxic cytotoxicity ratio, IC50 for human SKOV3 cells in oxic condition to IC50 for human SKOV3 cells in hypoxic condition. The format is functional. The essentials:
as §1

Assay [4] relates to HT-29. The assay is described as follows: Cytotoxicity against human HT-29 cells in hypoxic condition after 4 hrs by sulforhodamine B assay. The format is functional, cell-based. The conditions noted are these: HT-29, 4 h. The essentials:
as §1
For orientation: In SRB staining, fixed cells bind dye roughly in proportion to their protein.

The test system of assay [5] is SK-OV-3. The experiment in a line: Cytotoxicity against human SKOV3 cells in hypoxic condition after 4 hrs by sulforhodamine B assay. The settings on record: SK-OV-3, 4 h. The assay is classed as functional, cell-based. Put shortly: as §1
Assay [6] relates to HT-29. The assay is described as follows: Hypoxic cytotoxicity ratio, IC50 for human HT-29 cells in oxic condition to IC50 for human HT-29 cells in hypoxic condition. The assay is classed as functional. Put shortly: as §1

pIC50: −log10 of the molar value.

In the case of `CN(C)CCOc1ccc2[nH]c(C(=O)N3CC(CCl)c4c3cc([N+](=O)[O-])c3c(C#N)cccc43)cc2c1` (stereo not drawn), the pIC50 in the assay on HT-29 [1] was 6.92; with SK-OV-3 [2] it was 6.77; in the assay on HT-29 [4], 10.00; in the assay with SK-OV-3 [5] it was 10.00. Also, the “Ratio IC50” value in the assay with SK-OV-3 [3] was 1.7; in the assay with HT-29 [6] it was 1.1.

For the compound `CN(C)CCOc1ccc2[nH]c(C(=O)N3CC(CCl)c4c3cc(N)c3ccc(S(C)(=O)=O)cc43)cc2c1` (stereo not drawn), the pIC50 with HT-29 [1] is 4.54; with SK-OV-3 [2], 4.74; in the assay on HT-29 [4], 7.80; in the assay on SK-OV-3 [5], 7.92. For the same compound, the figures for the “Ratio IC50” value in the assay on SK-OV-3 [3] and in the assay with HT-29 [6] were 1.5 and 1.9, respectively.

With `COc1cc2cc(C(=O)N3CC(CCl)c4c3cc(N)c3ccc(S(C)(=O)=O)cc43)[nH]c2c(OC)c1OC` (stereo not drawn), the pIC50 is 4.60 in the assay on HT-29 [1], 4.72 with SK-OV-3 [2], 7.55 in the assay with HT-29 [4] and 7.85 in the assay on SK-OV-3 [5]. Further, the “Ratio IC50” value in the assay on SK-OV-3 [3] worked out at 1.4; in the assay on HT-29 [6], 1.

As for `CN(C)CCOc1ccc2[nH]c(C(=O)N3CC(CCl)c4c3cc(N)c3cc(S(N)(=O)=O)ccc43)cc2c1` (stereo not drawn), the pIC50 in the assay with HT-29 [1] was 4.46; with SK-OV-3 [2] it was 4.64; in the assay with HT-29 [4] it was 7.64; in the assay on SK-OV-3 [5], 7.80. Besides, the figures for the “Ratio IC50” value with SK-OV-3 [3] and in the assay on HT-29 [6] were 1.4 and 1.8, respectively.

As to `COC(=O)c1ccc2c3c(cc([N+](=O)[O-])c2c1)N(C(=O)c1cc2cc(OC)c(OC)c(OC)c2[nH]1)CC3CCl` (stereo not drawn), the pIC50 in the assay on HT-29 [1] is 5.72; in the assay with SK-OV-3 [2], 5.96; with HT-29 [4] it was 9.09; in the assay with SK-OV-3 [5], 9.29. For the same compound, the “Ratio IC50” value with SK-OV-3 [3] was 4; with HT-29 [6], 3.2.

As to `CN(C)CCOc1ccc2[nH]c(C(=O)N3CC(CCl)c4c3cc([N+](=O)[O-])c3cc([N+](=O)[O-])ccc43)cc2c1` (stereo not drawn), the pIC50 with HT-29 [1] was 6.05; with SK-OV-3 [2], 5.96; with HT-29 [4] it was 10.03; with SK-OV-3 [5] it was 9.92. Further, the “Ratio IC50” value in the assay on SK-OV-3 [3] is recorded as 9.3; in the assay with HT-29 [6], 9.6.

Take `COc1cc2cc(C(=O)N3CC(CCl)c4c3cc([N+](=O)[O-])c3cc([N+](=O)[O-])ccc43)[nH]c2c(OC)c1OC` (stereo not drawn): the negative logarithm of the IC50 (pIC50) was 4.85 in the assay with HT-29 [1], 4.80 in the assay with SK-OV-3 [2], 5.89 in the assay on HT-29 [4] and 6.62 with SK-OV-3 [5]. Moreover, the “Ratio IC50” value with SK-OV-3 [3] was found to be 70; with HT-29 [6], 12.

On to `COc1cc2cc(C(=O)N3CC(CCl)c4c3cc([N+](=O)[O-])c3c([N+](=O)[O-])cccc43)[nH]c2c(OC)c1OC` (stereo not drawn), for which the pIC50 in the assay on HT-29 [1] is under 4.70; in the assay with SK-OV-3 [2], under 4.70; in the assay with HT-29 [4], under 7.70; with SK-OV-3 [5], under 7.70.

On to `CN(C)CCOc1ccc2[nH]c(C(=O)N3CC(CCl)c4c3cc([N+](=O)[O-])c3ccc(C(N)=O)cc43)cc2c1` (stereo not drawn), for which the negative-log IC50 (pIC50) with HT-29 [1] is 5.55; in the assay on SK-OV-3 [2] it was 5.47. The entries for the “Ratio IC50” value in the assay with SK-OV-3 [3] and with HT-29 [6] were 34 and 22, respectively.

Consider `CC(=O)c1ccc2c([N+](=O)[O-])cc3c(c2c1)C(CCl)CN3C(=O)c1cc2cc(OCCN(C)C)ccc2[nH]1` (stereo not drawn), for which the pIC50 is 6.82 in the assay with HT-29 [1] and 6.70 with SK-OV-3 [2]. The “Ratio IC50” value in the assay with SK-OV-3 [3] came out at 1.3; with HT-29 [6], 1.1.

For the compound `COc1cc2cc(C(=O)N3CC(CCl)c4c3cc(N)c3cc(C(N)=O)ccc43)[nH]c2c(OC)c1OC` (stereo not drawn), the pIC50 is 4.23 in the assay on HT-29 [1], 4.47 in the assay on SK-OV-3 [2], 7.55 with HT-29 [4] and 7.57 in the assay on SK-OV-3 [5]. The entries for the “Ratio IC50” value in the assay with SK-OV-3 [3] and in the assay on HT-29 [6] were 1.2 and 2.3, respectively.

Consider `COc1cc2cc(C(=O)N3CC(CCl)c4c3cc([N+](=O)[O-])c3ccc(S(C)(=O)=O)cc43)[nH]c2c(OC)c1OC` (stereo not drawn), for which the pIC50 is 4.85 in the assay with HT-29 [1], 4.96 with SK-OV-3 [2], 8.14 with HT-29 [4] and 8.41 in the assay on SK-OV-3 [5]. The entries for the “Ratio IC50” value in the assay on SK-OV-3 [3] and in the assay with HT-29 [6] were 4.2 and 2.5, respectively.

With `CN(C)CCOc1ccc2[nH]c(C(=O)N3CC(CCl)c4c3cc([N+](=O)[O-])c3ccc(C#N)cc43)cc2c1` (stereo not drawn), the negative logarithm of the IC50 (pIC50) was 5.85 in the assay with HT-29 [1], 5.92 with SK-OV-3 [2], 5.92 with HT-29 [4] and 6.06 with SK-OV-3 [5]. The “Ratio IC50” value was determined as 1.5 with SK-OV-3 [3] and 1.4 in the assay on HT-29 [6].

As for `COc1cc2cc(C(=O)N3CC(CCl)c4c3cc([N+](=O)[O-])c3cc(C(C)=O)ccc43)[nH]c2c(OC)c1OC` (stereo not drawn), the negative logarithm of the IC50 (pIC50) with HT-29 [1] is 5.39; in the assay with SK-OV-3 [2], 5.29; in the assay with HT-29 [4], 9.03; with SK-OV-3 [5], 9.36. For the same compound, the “Ratio IC50” value is given as 19 with SK-OV-3 [3] and 5.2 with HT-29 [6].

Consider `CC(=O)c1ccc2c3c(cc(N)c2c1)N(C(=O)c1cc2cc(OCCN(C)C)ccc2[nH]1)CC3CCl` (stereo not drawn), for which the negative logarithm of the IC50 (pIC50) in the assay with HT-29 [1] was 5.12; with SK-OV-3 [2], 4.96; with HT-29 [4], 8.25; in the assay on SK-OV-3 [5], 8.09. Further, the “Ratio IC50” value came to 1.4 with SK-OV-3 [3] and 1.5 in the assay on HT-29 [6].

On to `COC(=O)c1ccc2c([N+](=O)[O-])cc3c(c2c1)C(CCl)CN3C(=O)c1cc2cc(OCCN(C)C)ccc2[nH]1` (stereo not drawn), for which the values for the pIC50 in the assay on HT-29 [1] and in the assay on SK-OV-3 [2] were 6.26 and 6.28, respectively. In addition, the figures for the “Ratio IC50” value in the assay on SK-OV-3 [3] and with HT-29 [6] were 2.4 and 1.6, respectively.

For the compound `CN(C)CCOc1ccc2[nH]c(C(=O)N3CC(CCl)c4c3cc([N+](=O)[O-])c3cccc([N+](=O)[O-])c43)cc2c1` (stereo not drawn), the negative-log IC50 (pIC50) in the assay on HT-29 [1] was 5.85; with SK-OV-3 [2], 5.92. Also, the figures for the “Ratio IC50” value in the assay with SK-OV-3 [3] and in the assay on HT-29 [6] were 1.5 and 1.3, respectively.

For `CN(C)CCOc1ccc2[nH]c(C(=O)N3CC(CCl)c4c3cc([N+](=O)[O-])c3ccc(S(C)(=O)=O)cc43)cc2c1` (stereo not drawn), the negative logarithm of the IC50 (pIC50) in the assay on HT-29 [1] was 6.01; in the assay with SK-OV-3 [2], 5.72. The “Ratio IC50” value with SK-OV-3 [3] was determined as 2.7; in the assay with HT-29 [6], 1.2.

For the compound `COC(=O)c1ccc2c3c(cc([N+](=O)[O-])c2c1)N(C(=O)c1cc2cc(OCCN(C)C)ccc2[nH]1)CC3CCl` (stereo not drawn), the pIC50 in the assay on HT-29 [1] is 6.49; in the assay on SK-OV-3 [2] it was 6.36. Also, the “Ratio IC50” value is given as 1.9 in the assay with SK-OV-3 [3] and 1.2 in the assay on HT-29 [6].

Regarding `CN(C)CCOc1ccc2[nH]c(C(=O)N3CC(CCl)c4c3cc([N+](=O)[O-])c3ccccc43)cc2c1` (stereo not drawn), the pIC50 in the assay on HT-29 [1] is 6.33; in the assay on SK-OV-3 [2] it was 5.85; with HT-29 [4], 9.32; in the assay with SK-OV-3 [5] it was 9.06.

Regarding `CN(C)CCOc1ccc2[nH]c(C(=O)N3CC(CCl)c4c3cc([N+](=O)[O-])c3cc(C(N)=O)ccc43)cc2c1` (stereo not drawn), the pIC50 in the assay with HT-29 [1] is 5.39; with SK-OV-3 [2], 5.41.

Consider `CC(=O)c1ccc2c3c(cc([N+](=O)[O-])c2c1)N(C(=O)c1cc2cc(OCCN(C)C)ccc2[nH]1)CC3CCl` (stereo not drawn), for which the pIC50 is 6.77 with HT-29 [1] and 6.19 in the assay on SK-OV-3 [2]. Moreover, the “Ratio IC50” value in the assay with SK-OV-3 [3] worked out at 4; in the assay with HT-29 [6], 1.5.

As to `CN(C)CCOc1ccc2[nH]c(C(=O)N3CC(CCl)c4c3cc([N+](=O)[O-])c3cc(C#N)ccc43)cc2c1` (stereo not drawn), the pIC50 in the assay with HT-29 [1] was 6.15; in the assay with SK-OV-3 [2], 6.09; in the assay with HT-29 [4], 9.37; in the assay with SK-OV-3 [5] it was 9.72.

With `CN(C)CCOc1ccc2[nH]c(C(=O)N3CC(CCl)c4c3cc([N+](=O)[O-])c3ccc(S(N)(=O)=O)cc43)cc2c1` (stereo not drawn), the figures for the pIC50 in the assay with HT-29 [1] and in the assay on SK-OV-3 [2] were 5.05 and 5.31, respectively. In addition, the figures for the “Ratio IC50” value with SK-OV-3 [3] and in the assay with HT-29 [6] were 21 and 26, respectively.

A word on the pIC50: it is −log10 of the IC50, conventionally taken in molar units. Read a high pIC50 as a small IC50.
